The subject of data set [1] is Mus musculus. The experiment in a line: Inhibition of 11beta-HSD1 in ICR mouse assessed as inhibition of conversion of [3H]-cortisone to [3H]-cortisol at 10 mg/kg, po administered 16 hrs before [3H]-cortisone challenge. It counts as functional. In short, it runs like this: (§1)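 Mouse pharmacodynamic model. Compound given 10 mg/kg PO, then 3H-cortisone by tail vein injection 1, 4 or 16 h after dosing. […] Plasma compound levels were measured after the PD studies.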

Data set [2] is described as follows: Bioavailability in C57 mouse at 2 mg/kg, iv and 10 mg/kg, po. Type of data set: ADME, organism-based. Conditions: in vivo; call rule not given here. The method in brief:
(§2)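 Mouse PK from 2 mg/kg IV and 10 mg/kg oral dosing. The PO AUC is reported normalized to dose.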

The target of data set [3] is 11-beta-hydroxysteroid dehydrogenase 1 (Homo sapiens, UniProt P28845). In words: Inhibition of human 11beta-HSD1 expressed in CHO-K1 cells assessed as conversion of [3H]-cortisone to [3H]-cortisol by scintillation proximity assay. It counts as cell-based. In short, it runs like this:
(§3)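 Scintillation proximity assay (SPA). IC50 values are the average of two determinations.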

For data set [4], the system named is Mus musculus. The experiment in a line: Inhibition of 11beta-HSD1 in ICR mouse assessed as inhibition of conversion of [3H]-cortisone to [3H]-cortisol at 10 mg/kg, po administered 4 hrs before [3H]-cortisone challenge. Type of data set: functional. In short, it runs like this:
as §1

Data set [5] in a line: Clearance in C57 mouse at 2 mg/kg, iv. It counts as ADME, organism-based. More on the design: dose 2 mg/kg, route intravenous. Conditions: in vivo. The method in brief:
as §2

For data set [6], the target named is 11-beta-hydroxysteroid dehydrogenase 1 (Mus musculus, UniProt P50172). In words: Inhibition of mouse 11beta-HSD1 expressed in CHO-K1 cells assessed as conversion of [3H]-cortisone to [3H]-cortisol by scintillation proximity assay. Type of data set: cell-based. Background: Scintillation proximity formats need no separation of bound from free tracer.
Sequence of 11-beta-hydroxysteroid dehydrogenase 1 (Mus musculus, UniProt P50172) (P50172 whole entry): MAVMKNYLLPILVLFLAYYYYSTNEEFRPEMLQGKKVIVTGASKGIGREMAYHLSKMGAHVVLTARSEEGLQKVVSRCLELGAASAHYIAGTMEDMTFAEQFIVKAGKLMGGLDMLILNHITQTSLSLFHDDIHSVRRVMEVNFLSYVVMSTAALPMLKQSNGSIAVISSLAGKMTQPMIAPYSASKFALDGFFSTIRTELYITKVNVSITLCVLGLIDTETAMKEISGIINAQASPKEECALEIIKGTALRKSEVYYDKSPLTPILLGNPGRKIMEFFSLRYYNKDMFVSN
In data set [7] the target is T1, 11-beta-hydroxysteroid dehydrogenase type 2 (Mus musculus, UniProt P51661).
T1 sequence (P51661 whole entry): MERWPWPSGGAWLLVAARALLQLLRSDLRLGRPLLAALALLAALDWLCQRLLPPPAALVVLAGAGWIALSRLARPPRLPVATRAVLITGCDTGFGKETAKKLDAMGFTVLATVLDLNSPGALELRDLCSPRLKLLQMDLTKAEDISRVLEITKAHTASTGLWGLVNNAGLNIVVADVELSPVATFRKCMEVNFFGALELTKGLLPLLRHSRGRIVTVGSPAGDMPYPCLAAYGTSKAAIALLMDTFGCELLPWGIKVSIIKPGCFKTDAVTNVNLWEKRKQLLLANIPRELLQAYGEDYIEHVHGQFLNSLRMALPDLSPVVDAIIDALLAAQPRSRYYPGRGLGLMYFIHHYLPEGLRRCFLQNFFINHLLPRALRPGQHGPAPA
The experiment in a line: Inhibition of mouse 11beta-HSD2 expressed in CHO-K1 cells assessed as conversion of [3H]-cortisol to [3H]-cortisone by scintillation proximity assay. Type of data set: cell-based. The method in brief: as §3

Data set [8] has as its target T2, 11-beta-hydroxysteroid dehydrogenase type 2 (Homo sapiens, UniProt P80365).
T2 sequence (P80365 whole entry): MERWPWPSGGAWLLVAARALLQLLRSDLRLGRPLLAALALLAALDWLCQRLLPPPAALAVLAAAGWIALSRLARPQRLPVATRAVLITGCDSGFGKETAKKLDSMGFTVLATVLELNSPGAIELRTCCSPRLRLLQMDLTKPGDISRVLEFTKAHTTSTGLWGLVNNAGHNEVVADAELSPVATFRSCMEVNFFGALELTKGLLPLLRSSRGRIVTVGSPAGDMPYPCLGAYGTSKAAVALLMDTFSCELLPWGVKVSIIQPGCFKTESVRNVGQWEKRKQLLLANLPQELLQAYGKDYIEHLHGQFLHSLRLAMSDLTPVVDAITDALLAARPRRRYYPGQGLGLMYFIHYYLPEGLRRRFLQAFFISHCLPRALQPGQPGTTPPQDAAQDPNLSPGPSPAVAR
The experiment in a line: Inhibition of human 11beta-HSD2 expressed in CHO-K1 cells assessed as conversion of [3H]-cortisol to [3H]-cortisone by scintillation proximity assay. It counts as cell-based.

Data set [9] addresses T3, Nuclear receptor subfamily 1 group I member 2 (Homo sapiens, UniProt O75469).
T3 sequence (O75469 whole entry): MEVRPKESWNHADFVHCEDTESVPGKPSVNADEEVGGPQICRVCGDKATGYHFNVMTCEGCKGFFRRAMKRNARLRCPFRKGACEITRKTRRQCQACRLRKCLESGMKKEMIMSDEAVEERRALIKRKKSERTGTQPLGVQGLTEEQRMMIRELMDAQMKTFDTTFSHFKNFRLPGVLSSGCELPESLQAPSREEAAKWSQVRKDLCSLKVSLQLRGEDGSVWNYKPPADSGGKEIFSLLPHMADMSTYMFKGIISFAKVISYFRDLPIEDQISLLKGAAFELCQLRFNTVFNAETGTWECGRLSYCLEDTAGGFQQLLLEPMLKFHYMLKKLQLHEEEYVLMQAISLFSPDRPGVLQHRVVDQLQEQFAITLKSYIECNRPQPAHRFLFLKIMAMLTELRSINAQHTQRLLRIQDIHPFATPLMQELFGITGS
In words: Activation of PXR. The method in brief: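 Cyp induction potential assessed in human liver microsomes; read out as human PXR activation, with test compound at 10 μM.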

The subject of data set [10] is Mus musculus. In words: Inhibition of 11beta-HSD1 in ICR mouse assessed as inhibition of conversion of [3H]-cortisone to [3H]-cortisol at 10 mg/kg, po administered 1 hr before [3H]-cortisone challenge. It counts as functional. In short, it runs like this: as §1

Molecules are shown by their SMILES. A value given as a limit tells only on which side of the number the result lay.

Sequence of 11-beta-hydroxysteroid dehydrogenase 1 (Homo sapiens, UniProt P28845) (P28845 whole entry): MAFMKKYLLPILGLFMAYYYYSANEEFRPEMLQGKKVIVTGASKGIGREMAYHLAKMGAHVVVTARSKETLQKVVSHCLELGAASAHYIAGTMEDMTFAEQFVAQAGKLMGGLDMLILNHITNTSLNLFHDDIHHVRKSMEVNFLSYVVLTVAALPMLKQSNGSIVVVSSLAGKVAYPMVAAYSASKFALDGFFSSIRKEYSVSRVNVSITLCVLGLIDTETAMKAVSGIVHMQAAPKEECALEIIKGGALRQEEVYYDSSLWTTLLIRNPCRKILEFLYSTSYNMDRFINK

As to `Cn1c(-c2ccccc2C(F)(F)F)nnc1C12CCC(CCCC(C)(F)F)(CC1)CC2`, the inhibition in vivo (as a rule, the drop in the measured response relative to a control, in per cent) at 10 mg/kg in the data set on Mus musculus [1] was determined as 94%; in the data set on Mus musculus [4], 99%. The bioavailability (usually dose-corrected exposure relative to a reference, in per cent) in [2] amounted to 36%. Also, the IC50 – broadly, the concentration that gives 50% inhibition – is under 1 nM in [3], under 1 nM in [6], over 4000 nM in data set [7] and over 4000 nM in data set [8]. The clearance (in general, the volume of plasma or blood freed of the substance per unit of time) in data set [5] was 14 mL/min/kg.

Regarding `CC(O)CCCC12CCC(c3nnc(-c4ccccc4C(F)(F)F)n3C)(CC1)CC2` (stereo not drawn), the bioavailability in data set [2] worked out at 21%. The IC50 in data set [3] was under 1 nM; in data set [6], 1.7 nM; in [7], over 4000 nM; in [8] it was over 1000 nM. For the same compound, in the data set on Mus musculus [4], the inhibition in vivo at 10 mg/kg was 97%. In [5], the clearance was 88 mL/min/kg.

Take `Cn1c(-c2ccccc2C(F)(F)F)nnc1C12CCC(COc3ccc(Cl)cc3)(CC1)CC2`: the inhibition in vivo at 10 mg/kg with Mus musculus [1] came to 77%; in the data set with Mus musculus [4] it was 98%. The IC50 in data set [3] was found to be 1.1 nM; in data set [6] it was 1.5 nM. Further, the result in data set [9] was Active.

With `CCCCCC12CCC(c3nnc(-c4ccccc4C(F)(F)F)n3C)(CC1)CC2`, the bioavailability in data set [2] was 20%. In addition, the IC50 in [3] is 1.8 nM; in [7], over 4000 nM; in data set [8], 1300 nM. In addition, in the data set on Mus musculus [4], the inhibition in vivo at 10 mg/kg turned out to be 98%. In addition, in [5], the clearance is 273 mL/min/kg.

Turning to `CC(=O)CCCC12CCC(c3nnc(-c4ccccc4C(F)(F)F)n3C)(CC1)CC2`, the results for the inhibition in vivo at 10 mg/kg with Mus musculus [1] and in the data set on Mus musculus [4] were 32% and 90%, respectively. Moreover, the bioavailability in data set [2] turned out to be 25%. Besides, the IC50 in [3] is 1.2 nM; in data set [6], 1.3 nM; in data set [7], over 4000 nM; in data set [8], 4000 nM. This compound gave a clearance in [5] of 21 mL/min/kg.

For `CC(O)CCCC12CCC(c3nnc4n3CCCCCC4)(CC1)CC2` (stereo not drawn), the IC50 was determined as 35 nM in data set [3] and 19 nM in [6]. Further, the inhibition in vivo at 10 mg/kg is 41% with Mus musculus [4] and 67% with Mus musculus [10].

As for `CCS(=O)(=O)NCC12CCC(c3nnc(-c4ccccc4C(F)(F)F)n3C)(CC1)CC2`, the inhibition in vivo at 10 mg/kg came to 50% in the data set with Mus musculus [1] and 95% in the data set with Mus musculus [4]. The IC50 in data set [3] is 20 nM; in [6], 2.9 nM; in data set [7], over 4000 nM; in [8] it was over 4000 nM.

Take `CCCCCC12CCC(c3nnc4n3CCCCCC4)(CC1)CC2`: in data set [2], the bioavailability was found to be 6%. The IC50 in data set [3] was 4 nM. The results for the inhibition in vivo at 10 mg/kg in the data set on Mus musculus [4] and with Mus musculus [10] were 51% and 71%, respectively.

The values above are taken from ChEMBL document CHEMBL1759916, “Bicyclo[2.2.2]octyltriazole inhibitors of 11β-hydoxysteroid dehydrogenase type 1. Pharmacological agents for the treatment of metabolic syndrome” (Bioorg Med Chem Lett, 2011).
